Data as given in ChEMBL document CHEMBL1145627, “E-ring-modified 7-oxyiminomethyl camptothecins: Synthesis and preliminary in vitro and in vivo biological evaluation” (Bioorg Med Chem Lett, 2008).

Experiments:
HT-29 [1] = experiment: Resistant index, ratio of IC50 for BCRP overexpressing mitoxantrone-resistant human HT29 cells to IC50 for human HT29 cells; assay type: functional
How it was run: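 Resistance index in HT29/mit, the BCRP-overexpressing subline. IC50 values come from the 1-h exposure growth inhibition assay, as 50% growth reduction versus untreated controls.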

HT-29 [2] = experiment: Antiproliferative activity against human HT29 cells after 1 hr of drug exposure measured after 72 hrs; assay type: functional, cell-based
How it was run: (§1)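 Growth inhibition after 1-h drug exposure; IC50 is the concentration giving 50% reduction of cell growth versus untreated controls. Values are means ± SD from at least three experiments.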

HT-29 [3] = experiment: Antiproliferative activity against BCRP overexpressing mitoxantrone-resistant human HT29 cells after 1 hr of drug exposure measured after 72 hrs; assay type: functional, cell-based; how it was run: as §1
NCI-H460 [4] = experiment: Antiproliferative activity against human H460 cells after 1 hr of drug exposure measured after 72 hrs; assay type: functional, cell-based; how it was run: as §1
[5] = Antitumor activity against human CoBa cells xenografted in athymic mouse assessed as inhibition of tumor volume at 50 mg/kg, iv administered in q4dx4 schedule
Mus musculus [6] = experiment: Toxicity in human Panc1 cells xenografted athymic mouse assessed as survival at 400 mg/kg, po administered in q4dx4 schedule; assay type: organism-based, PANC-1; set-up: route oral; conditions: in vivo
How it was run: (§2)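 Mice carried subcutaneous human tumor xenografts (CoBa, MKN-28 or Panc-1). They were dosed orally on an intermittent q4dx4 schedule, which was also used to set the maximum tolerated dose. Toxicity was scored as lethal toxicity, given as dead/treated mice. Drug-induced % body weight loss was also recorded.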

Mus musculus [7] = experiment: Toxicity in human CoBa cells xenografted athymic mouse assessed as survival at 50 mg/kg, iv administered in q4dx4 schedule; assay type: organism-based; set-up: dose 50 mg/kg, route intravenous; conditions: in vivo
PANC-1 = experiment: Antitumor activity against human Panc1 cells xenografted athymic mouse assessed as inhibition of tumor volume at 400 mg/kg, po administered in q4dx4 schedule; assay type: functional
How it was run: (§3)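 Human tumor xenografts (CoBa colon, MKN-28 gastric, Panc-1 pancreatic) grown subcutaneously in mice. Drug given orally on an intermittent q4dx4 schedule. Read-out is % tumor volume inhibition in treated versus control mice. Complete responses were scored as tumor disappearance lasting at least ten days.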

Mus musculus [8] = experiment: Toxicity in human MKN28 cells xenografted athymic mouse assessed as survival at 16 mg/kg, po administered in q4dx4 schedule; assay type: organism-based, MKN-28; set-up: dose 16 mg/kg, route oral; conditions: in vivo; how it was run: as §2
Mus musculus [9] = experiment: Toxicity in human MKN28 cells xenografted athymic mouse assessed as loss of body weight at 8 mg/kg, po administered in q4dx4 schedule; assay type: organism-based, MKN-28; set-up: dose 8 mg/kg, route oral; conditions: in vivo
How it was run: (§4)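 Oral dosing on an intermittent q4dx4 schedule in mice bearing MKN-28 gastric carcinoma xenografts. Tumor volume inhibition % is relative to controls. Body weight loss % is the loss induced by drug treatment.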

MKN-28 [10] = experiment: Antitumor activity against human MKN28 cells xenografted athymic mouse assessed as inhibition of tumor volume at 8 mg/kg, po administered in q4dx4 schedule; assay type: functional; how it was run: as §3
Mus musculus [11] = experiment: Toxicity in human MKN28 cells xenografted athymic mouse assessed as loss of body weight at 16 mg/kg, po administered in q4dx4 schedule; assay type: organism-based, MKN-28; set-up: dose 16 mg/kg, route oral; conditions: in vivo; how it was run: as §4
Mus musculus [12] = experiment: Toxicity in human MKN28 cells xenografted athymic mouse assessed as loss of body weight at 4 mg/kg, po administered in q4dx4 schedule; assay type: organism-based, MKN-28; set-up: dose 4 mg/kg, route oral; conditions: in vivo; how it was run: as §4
MKN-28 [13] = experiment: Antitumor activity against human MKN28 cells xenografted athymic mouse assessed as inhibition of tumor volume at 16 mg/kg, po administered in q4dx4 schedule; assay type: functional; how it was run: as §3
MKN-28 [14] = experiment: Antitumor activity against human MKN28 cells xenografted athymic mouse assessed as inhibition of tumor volume at 4 mg/kg, po administered in q4dx4 schedule; assay type: functional; how it was run: as §3
Mus musculus [15] = experiment: Toxicity in human MKN28 cells xenografted athymic mouse assessed as survival at 4 mg/kg, po administered in q4dx4 schedule; assay type: organism-based, MKN-28; set-up: dose 4 mg/kg, route oral; conditions: in vivo; how it was run: as §2
Mus musculus [16] = experiment: Toxicity in human MKN28 cells xenografted athymic mouse assessed as survival at 8 mg/kg, po administered in q4dx4 schedule; assay type: organism-based, MKN-28; set-up: dose 8 mg/kg, route oral; conditions: in vivo; how it was run: as §2
NCI-H460 [17] = experiment: Antiproliferative activity against human H460 cells after 2 hrs of drug exposure measured after 72 hrs; assay type: functional, cell-based
How it was run: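 Growth inhibition with IC50 taken after 2-h drug exposure, as the concentration giving 50% reduction of cell growth versus untreated controls.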

CC[C@@]1(O)C(=O)OCc2c1cc1n(c2=O)Cc2c-1nc1ccccc1c2/C=N/OCc1ccccc1
Ratio IC50 (HT-29 [1]): 0.75
IC50 (HT-29 [2]): 56 nM
IC50 (HT-29 [3]): 42 nM
IC50 (NCI-H460 [4]): 30 nM

CC[C@@]1(O)OC(=O)c2c1cc1n(c2=O)Cc2c-1nc1ccccc1c2/C=N/OC(C)(C)C
LCK [5]: 1.1
Activity (Mus musculus [6]): Non-toxic
Activity (Mus musculus [7]): Non-toxic
LCK (PANC-1): 1.6

CCC1(O)CC(=O)OCc2c1cc1n(c2=O)Cc2c-1nc1ccccc1c2/C=N/OCc1ccccc1 (stereo unspecified)
Activity (Mus musculus [8]): Non-toxic
Activity (Mus musculus [9]): 6%
LCK (MKN-28 [10]): 0.4
inhibition in vivo at 8 mg/kg (MKN-28 [10]; Mus musculus, MKN-28): 60%
Activity (Mus musculus [11]): 0%
Ratio IC50 (HT-29 [1]): 20
Activity (Mus musculus [12]): 0%
LCK (MKN-28 [13]): 0.2
inhibition in vivo at 16 mg/kg (MKN-28 [13]; Mus musculus, MKN-28): 47%
LCK (MKN-28 [14]): 0
inhibition in vivo at 4 mg/kg (MKN-28 [14]; Mus musculus, MKN-28): 17%
IC50 (HT-29 [2]): 17 nM
IC50 (HT-29 [3]): 350 nM
Activity (Mus musculus [15]): Non-toxic
IC50 (NCI-H460 [4]): 15 nM
Activity (Mus musculus [16]): Non-toxic

CC[C@@]1(O)CC(=O)OCc2c1cc1n(c2=O)Cc2c-1nc1ccccc1c2/C=N/OC(C)(C)C
IC50 (NCI-H460 [17]): 1.8 nM

CC[C@]1(O)CC(=O)OCc2c1cc1n(c2=O)Cc2c-1nc1ccccc1c2/C=N/OC(C)(C)C
IC50 (NCI-H460 [17]): > 200 nM
